According to ChEMBL document CHEMBL4390639, “Design, Synthesis, and Biological Evaluation of Novel Allosteric Protein Disulfide Isomerase Inhibitors” (J Med Chem, 2019):
The source made the active and inactive calls. The calls are words filed in the database; no cut-off is given here.

Columns and labels:
[1] = system: A 172; experiment: Induction of morphological changes in human A172 cells assessed as vesicle formation at 11 uM measured after 48 hrs by Giemsa-staining based microscopic analysis; type: functional, cell-based
[2] = system: U-87 MG; experiment: Down regulation of CD83 gene expression in human U87MG cells at 16 uM incubated for 4 hrs followed by bromouridine addition during last 30 mins of incubation by TRIzol-reagent based Bru-Seq analysis relative to control; type: functional, U-87MG ATCC
[3] = system: U-87 MG; experiment: Down regulation of STRA6 gene expression in human U87MG cells at 16 uM incubated for 4 hrs followed by bromouridine addition during last 30 mins of incubation by TRIzol-reagent based Bru-Seq analysis relative to control; type: functional, U-87MG ATCC
In short: (§1)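 U87MG cells exposed to compound or DMSO vehicle for 4 h, with 2 mM bromouridine added for the final 30 min. Total RNA isolated with TRIzol; Bru-labelled nascent RNA captured on anti-BrdU antibody-conjugated magnetic beads and sequenced. Transcript abundance expressed as RPKM relative to DMSO. Experiment performed once.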

[4] = system: U-87 MG; experiment: Down regulation of AC006206.2 gene expression in human U87MG cells at 16 uM incubated for 4 hrs followed by bromouridine addition during last 30 mins of incubation by TRIzol-reagent based Bru-Seq analysis relative to control; type: functional, U-87MG ATCC; in short: as §1
[5] = system: U-87 MG; experiment: Up regulation of PIR gene expression in human U87MG cells at 16 uM incubated for 4 hrs followed by bromouridine addition during last 30 mins of incubation by TRIzol-reagent based Bru-Seq analysis relative to control; type: functional, U-87MG ATCC; in short: as §1
[6] = system: U-87 MG; experiment: Up regulation of HMOX1 gene expression in human U87MG cells at 16 uM incubated for 4 hrs followed by bromouridine addition during last 30 mins of incubation by TRIzol-reagent based Bru-Seq analysis relative to control; type: functional, U-87MG ATCC; in short: as §1
[7] = system: U-87 MG; experiment: Up regulation of TRIM16L gene expression in human U87MG cells at 16 uM incubated for 4 hrs followed by bromouridine addition during last 30 mins of incubation by TRIzol-reagent based Bru-Seq analysis relative to control; type: functional, U-87MG ATCC
[8] = system: U-87 MG; experiment: Down regulation of AC124276.2 gene expression in human U87MG cells at 16 uM incubated for 4 hrs followed by bromouridine addition during last 30 mins of incubation by TRIzol-reagent based Bru-Seq analysis relative to control; type: functional, U-87MG ATCC
[9] = system: U-87 MG; experiment: Down regulation of RAET1E gene expression in human U87MG cells at 16 uM incubated for 4 hrs followed by bromouridine addition during last 30 mins of incubation by TRIzol-reagent based Bru-Seq analysis relative to control; type: functional, U-87MG ATCC; in short: as §1
[10] = system: U-87 MG; experiment: Down regulation of CTGF gene expression in human U87MG cells at 16 uM incubated for 4 hrs followed by bromouridine addition during last 30 mins of incubation by TRIzol-reagent based Bru-Seq analysis relative to control; type: functional, U-87MG ATCC
[11] = system: U-87 MG; experiment: Down regulation of RAD51 gene expression in human U87MG cells at 16 uM incubated for 4 hrs followed by bromouridine addition during last 30 mins of incubation by TRIzol-reagent based Bru-Seq analysis; type: functional, cell-based; conditions: U-87MG ATCC
In short: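 Bru-seq in U87MG cells treated at 16 μM for 4 h; 2 mM bromouridine present during the last 30 min. TRIzol total RNA, then anti-BrdU bead capture of labelled RNA and sequencing. Readout is RPKM traces versus DMSO control. Performed once.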

[12] = system: U-87 MG; experiment: Down regulation of AC007848.1 gene expression in human U87MG cells at 16 uM incubated for 4 hrs followed by bromouridine addition during last 30 mins of incubation by TRIzol-reagent based Bru-Seq analysis relative to control; type: functional, U-87MG ATCC
[13] = system: U-87 MG; experiment: Up regulation of VEGFD gene expression in human U87MG cells at 16 uM incubated for 4 hrs followed by bromouridine addition during last 30 mins of incubation by TRIzol-reagent based Bru-Seq analysis relative to control; type: functional, U-87MG ATCC
[14] = system: U-87 MG; experiment: Up regulation of TXNRD1 gene expression in human U87MG cells at 16 uM incubated for 4 hrs followed by bromouridine addition during last 30 mins of incubation by TRIzol-reagent based Bru-Seq analysis relative to control; type: functional, U-87MG ATCC
[15] = system: U-87 MG; experiment: Down regulation of LIF gene expression in human U87MG cells at 16 uM incubated for 4 hrs followed by bromouridine addition during last 30 mins of incubation by TRIzol-reagent based Bru-Seq analysis relative to control; type: functional, U-87MG ATCC
[16] = system: U-87 MG; experiment: Down regulation of C8orf4 gene expression in human U87MG cells at 16 uM incubated for 4 hrs followed by bromouridine addition during last 30 mins of incubation by TRIzol-reagent based Bru-Seq analysis relative to control; type: functional, U-87MG ATCC; in short: as §1
[17] = system: U-87 MG; experiment: Inhibition of colony formation in human U87MG cells assessed as combination index at 1 to 30 uM measured after 24 hrs in presence of arsenic trioxide by crystal violet staining based assay; type: functional, U-87MG ATCC
[18] = system: U-87 MG; experiment: Down regulation of SLITRK5 gene expression in human U87MG cells at 10 uM incubated for 4 hrs followed by bromouridine addition during last 30 mins of incubation by TRIzol-reagent based Bru-Seq analysis relative to control; type: functional, U-87MG ATCC
In short: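 Nascent transcription (Bru-seq) in U87MG cells: treatment at 10 μM for 4 h, with 2 mM bromouridine added for the final 30 min. Total RNA isolated with TRIzol; Bru-labelled RNA captured using anti-BrdU antibody on magnetic beads, then sequenced. Transcript traces reported as RPKM compared with DMSO-treated cells. Single experiment.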

[19] = system: U-87 MG; experiment: Down regulation of E2F1 gene expression in human U87MG cells at 10 uM incubated for 4 hrs followed by bromouridine addition during last 30 mins of incubation by TRIzol-reagent based Bru-Seq analysis; type: functional, cell-based; conditions: U-87MG ATCC
[20] = system: U-87 MG; experiment: Up regulation of DEDD2 gene expression in human U87MG cells at 10 uM incubated for 4 hrs followed by bromouridine addition during last 30 mins of incubation by TRIzol-reagent based Bru-Seq analysis relative to control; type: functional, U-87MG ATCC; in short: as §1
[21] = system: U-87 MG; experiment: Up regulation of MMP1 gene expression in human U87MG cells at 10 uM incubated for 4 hrs followed by bromouridine addition during last 30 mins of incubation by TRIzol-reagent based Bru-Seq analysis relative to control; type: functional, U-87MG ATCC; in short: as §1
[22] = system: U-87 MG; experiment: Up regulation of TRIB3 gene expression in human U87MG cells at 10 uM incubated for 4 hrs followed by bromouridine addition during last 30 mins of incubation by TRIzol-reagent based Bru-Seq analysis relative to control; type: functional, U-87MG ATCC
In short: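 U87MG cells treated 4 h with test compound (10 or 16 μM, as per line) or DMSO; 2 mM bromouridine added for final 30 min. Total RNA isolated with TRIzol, Bru-labelled nascent RNA captured with anti-BrdU antibody magnetic beads and sequenced; transcript abundance (RPKM) compared with DMSO control. Single experiment.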

[23] = system: U-87 MG; experiment: Up regulation of PSAT1 gene expression in human U87MG cells at 10 uM incubated for 4 hrs followed by bromouridine addition during last 30 mins of incubation by TRIzol-reagent based Bru-Seq analysis relative to control; type: functional, U-87MG ATCC; in short: as §1
[24] = system: U-87 MG; experiment: Down regulation of LRRC63 gene expression in human U87MG cells at 10 uM incubated for 4 hrs followed by bromouridine addition during last 30 mins of incubation by TRIzol-reagent based Bru-Seq analysis relative to control; type: functional, U-87MG ATCC
[25] = system: U-87 MG; experiment: Cytotoxicity against human U87MG cells assessed as inhibition of cell proliferation at <IC50 treated for 24 hrs, measured after 10 days by colony formation assay relative to control

SMILES: CCCCCN(CCCCC)S(=O)(=O)c1ccc(C(=O)/C=C/c2cccc(O)c2)cc1
- Activity [1]: Active

SMILES: COC(=O)c1cccc(/C=C/C(=O)c2cccc(O)c2)c1
- fold change (FC) [2]: 2.7
- fold change (FC) [3]: 4
- fold change (FC) [4]: 3.9
- fold change (FC) [5]: 4.3
- fold change (FC) [6]: 21.6
- fold change (FC) [7]: 4.9
- fold change (FC) [8]: 2.9
- fold change (FC) [9]: 3.4
- fold change (FC) [10]: 3.1
- Activity [11]: Active
- fold change (FC) [12]: 2.9
- fold change (FC) [13]: 6.2
- fold change (FC) [14]: 5.4
- fold change (FC) [15]: 2.7
- fold change (FC) [16]: 4.7

SMILES: N#Cc1cccc(/C=C/C(=O)c2ccc(O)cc2)c1
- CI [17]: <1

SMILES: CCCCCN(CCCCC)S(=O)(=O)c1ccc(C(=O)/C=C/c2cccc(C#N)c2)cc1
- fold change (FC) [18]: 3.6
- Activity [19]: Active
- fold change (FC) [20]: 11
- fold change (FC) [21]: 32.1
- fold change (FC) [22]: 34.1
- fold change (FC) [23]: 11.7
- fold change (FC) [24]: 2.5
- inhibition (INH) [25]: >50%
